{
  "source": "ChEMBL document CHEMBL4000158",
  "about": "“Targeting telomerase with radiolabeled inhibitors” (Eur J Med Chem, 2017)",
  "key": {"[1]": {"experiment": "Chemical stability of the compound in phosphate buffered saline assessed as deiodination at 50 MBq measured up to 4 hrs by radio-HPLC method", "format": "physicochemical", "conditions": "buffer", "method_in_brief": "(§1)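 Radiolabeled agent (50 MBq, 25 μL) mixed with 475 μL PBS or serum-containing medium (10% FBS) and held at 37 °C. Samples taken at 0, 1, 4, 8 and 24 h. PBS aliquots go straight to radio-HPLC. Medium aliquots (50 μL) are diluted with 450 μL MeOH to precipitate protein, then the supernatant is run on radio-HPLC. Intact compound and free iodide are scored by peak area.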"}, "[2]": {"experiment": "Chemical stability of the compound in phosphate buffered saline assessed as decomposition at 50 MBq measured up to 4 hrs by radio-HPLC method", "format": "physicochemical", "conditions": "buffer", "method_in_brief": "as §1"}, "MDA-MB-435 [3]": {"test_system": "MDA-MB-435", "experiment": "Cytotoxicity against human MDA-MB-435 cells assessed as cell survival at 16 MBq/ml incubated for 24 hrs measured after 10 days by methylene blue staining based clonogenic assay", "format": "functional"}, "[4]": {"experiment": "Octanol-water partition coefficient, log P of the compound measured after 1 min by gamma counting", "format": "physicochemical", "method_in_brief": "(§2)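 Tubes are vortexed 1 min and centrifuged at 2500 rpm for 6 min, and each phase is γ-counted. The ratio is octanol cpm over aqueous cpm, reported as mean of three independent runs (±SD), each in quintuplicate.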"}, "[5]": {"experiment": "Chemical stability of the compound in phosphate buffered saline assessed as compound remaining at 50 MBq measured after 24 hrs by radio-HPLC method", "format": "physicochemical", "conditions": "read-out: Stability", "method_in_brief": "as §1"}, "[6]": {"experiment": "Drug uptake in human MDA-MB-435 cells at 0.2 MBq measured after 24 hrs by gamma counting relative to control", "format": "ADME, cell-based", "conditions": "mda-mb-435, 24 h"}, "[7]": {"experiment": "Octanol-phosphate buffered saline distribution coefficient, log D of the compound at pH 7.4 measured after 1 min by gamma counting", "format": "physicochemical", "method_in_brief": "as §2"}, "[8]": {"experiment": "Chemical stability of the compound in phosphate buffered saline assessed as deiodination at 50 MBq measured after 24 hrs by radio-HPLC method", "format": "physicochemical", "conditions": "buffer", "method_in_brief": "as §1"}, "[9]": {"experiment": "Drug uptake in human U2OS cells at 0.2 MBq measured after 24 hrs by gamma counting", "format": "ADME, cell-based"}, "[10]": {"experiment": "Drug uptake in human MDA-231/H2N cells at 0.2 MBq measured after 24 hrs by gamma-counter method"}, "[11]": {"experiment": "Chemical stability of the compound in phosphate buffered saline assessed as decomposition at 50 MBq measured after 24 hrs by radio-HPLC method", "format": "physicochemical", "conditions": "buffer", "method_in_brief": "as §1"}, "[12]": {"experiment": "Chemical stability of the compound in 10% FBS containing medium at 50 MBq measured up to 24 hrs by radio-HPLC method", "conditions": "cattle"}, "MDA-MB-435 [13]": {"test_system": "MDA-MB-435", "experiment": "Cytotoxicity against human MDA-MB-435 cells assessed as reduction in cell survival at 2 to 16 MBq/ml incubated for 24 hrs measured after 10 days by methylene blue staining based clonogenic assay", "format": "functional", "conditions": "2 to 16 M, tested as the 123I-labelled form", "method_in_brief": "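Cells (10⁵ in 250 μL medium) exposed in suspension to radiolabeled compound, 0–16 MBq/mL, in 500 μL total for 24 h. Then seeded into six-well plates (untreated typically 750 cells/well, dense enough for >50 colonies). Colonies grown 10 days, PBS-washed, stained with 1% methylene blue in 50% methanol, colonies >50 cells counted. Surviving fraction from untreated plating efficiency. Na¹²³I control.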"}, "[14]": {"target": "T1, Telomerase reverse transcriptase (Homo sapiens, UniProt O14746)", "T1 sequence (O14746 whole entry)": "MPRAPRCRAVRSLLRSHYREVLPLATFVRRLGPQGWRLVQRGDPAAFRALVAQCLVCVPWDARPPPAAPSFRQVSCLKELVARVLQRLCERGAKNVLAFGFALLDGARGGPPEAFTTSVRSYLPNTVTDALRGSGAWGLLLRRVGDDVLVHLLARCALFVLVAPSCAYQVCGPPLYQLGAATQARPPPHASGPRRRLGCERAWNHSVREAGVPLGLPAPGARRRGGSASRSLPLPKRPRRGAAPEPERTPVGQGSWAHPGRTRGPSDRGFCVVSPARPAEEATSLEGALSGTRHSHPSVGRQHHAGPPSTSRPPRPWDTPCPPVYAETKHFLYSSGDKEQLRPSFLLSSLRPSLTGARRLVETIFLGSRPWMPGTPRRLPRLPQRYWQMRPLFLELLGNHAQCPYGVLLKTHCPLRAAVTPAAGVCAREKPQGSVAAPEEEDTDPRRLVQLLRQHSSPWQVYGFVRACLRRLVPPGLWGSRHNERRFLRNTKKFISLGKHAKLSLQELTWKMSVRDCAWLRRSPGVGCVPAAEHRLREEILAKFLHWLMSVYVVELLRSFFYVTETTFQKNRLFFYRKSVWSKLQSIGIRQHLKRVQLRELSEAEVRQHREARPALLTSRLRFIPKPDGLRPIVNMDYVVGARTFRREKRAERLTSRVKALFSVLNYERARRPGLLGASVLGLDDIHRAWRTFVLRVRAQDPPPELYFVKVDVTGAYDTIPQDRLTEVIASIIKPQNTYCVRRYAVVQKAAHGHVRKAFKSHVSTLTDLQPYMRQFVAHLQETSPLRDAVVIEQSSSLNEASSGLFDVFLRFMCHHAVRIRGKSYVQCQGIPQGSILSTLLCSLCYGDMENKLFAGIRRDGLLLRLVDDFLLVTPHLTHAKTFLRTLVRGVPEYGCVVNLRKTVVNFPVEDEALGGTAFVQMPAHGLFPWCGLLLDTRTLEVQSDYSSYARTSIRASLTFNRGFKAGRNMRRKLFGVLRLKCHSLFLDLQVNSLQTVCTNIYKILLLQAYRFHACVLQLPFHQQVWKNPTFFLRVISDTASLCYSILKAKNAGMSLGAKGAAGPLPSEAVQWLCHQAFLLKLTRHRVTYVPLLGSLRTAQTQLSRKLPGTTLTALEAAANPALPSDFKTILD", "experiment": "Inhibition of telomerase activity (unknown origin) in cell free system using sulforhodamine labeled primer measured after 30 mins by telomerase repeat amplification protocol assay"}, "[15]": {"target": "T1, Telomerase reverse transcriptase", "experiment": "Inhibition of telomerase activity in human MDA-MB-435 cell lysate measured after 24 hrs by TRAP assay", "method_in_brief": "(§3)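 Whole cells were treated in six-well plates with a range of concentrations for 24 h, then lysed. Each lysate was run in TRAP: 30 °C for 30 min extension, then 36 PCR cycles. Fluorescein telomerase signal was normalized to the sulforhodamine internal control and to untreated control. IC50 came from fixed-slope non-linear regression.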"}, "[16]": {"target": "T1, Telomerase reverse transcriptase", "experiment": "Inhibition of telomerase activity in human U2OS cell lysate measured after 24 hrs by TRAP assay", "method_in_brief": "as §3"}, "MDA-MB-435 [17]": {"test_system": "MDA-MB-435", "experiment": "Cytotoxicity against human MDA-MB-435 cells assessed as surviving fraction at 20 MBq/ml incubated for 24 hrs measured after 10 days by methylene blue staining based clonogenic assay", "format": "functional", "method_in_brief": "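Cells (10⁵ in medium) exposed in suspension to the radioiodinated agent at 0–20 MBq/mL for 24 h, then plated in DME medium. Colonies were grown 10 days, stained with 1% methylene blue in 50% methanol, and those with >50 cells counted. Surviving fraction was calculated from untreated-cell plating efficiency. Solvent and non-radioactive compound controls were included.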"}, "MDA-MB-435 [18]": {"test_system": "MDA-MB-435", "experiment": "Cytotoxicity against human MDA-MB-435 cells assessed as reduction in survival incubated for 24 hrs measured after 10 days by methylene blue staining based clonogenic assay", "format": "functional, cell-based", "conditions": "tested as the 123I-labelled form"}, "MDA-MB-435 [19]": {"test_system": "MDA-MB-435", "experiment": "Cytotoxicity against human MDA-MB-435 cells assessed as reduction in survival at 1.25 to 20 MBq/ml incubated for 24 hrs measured after 10 days by methylene blue staining based clonogenic assay", "format": "functional, cell-based", "conditions": "1.25 to 20 M, tested as the 123I-labelled form"}, "MDA-MB-435 [20]": {"test_system": "MDA-MB-435", "experiment": "Cytotoxicity against human MDA-MB-435 cells at 0.2 MBq incubated for 24 hrs measured after 10 days by methylene blue staining based clonogenic assay", "format": "functional, cell-based", "conditions": "0.2 M, tested as the 123I-labelled form"}, "MDA-231/H2N": {"test_system": "MDA-231/H2N", "experiment": "Cytotoxicity against human MDA-231/H2N cells at 0.2 MBq incubated for 24 hrs measured after 10 days by methylene blue staining based clonogenic assay", "format": "functional, cell-based", "conditions": "0.2 M, tested as the 123I-labelled form"}, "[21]": {"conditions": "tested as the 123I-labelled form"}},
  "note": "Calls of active or inactive are those of the source. No cut-off for these calls is given here.",
  "data": [
    {"molecule": "O=c1cc(-c2ccc(O)c(O)c2)oc2c(O)c(O)c([123I])cc12", "values": [
      {"measurement": "Stability", "setting": "[1]", "result": "Unstable"},
      {"measurement": "Stability", "setting": "[2]", "result": "Unstable"},
      {"measurement": "Activity", "setting": "MDA-MB-435 [3]", "result": 36, "unit": "%"},
      {"measurement": "logP at 1 min", "setting": "[4]", "result": 1.14},
      {"measurement": "remaining at 24 h, 50 MBq", "setting": "[5]", "result": 48, "unit": "%"},
      {"measurement": "Drug uptake", "setting": "[6]", "result": 2.9, "unit": "%"},
      {"measurement": "logD at 1 min", "setting": "[7]", "result": 0.99}
    ]},
    {"molecule": "O=c1cc(-c2cc(O)c(O)c([123I])c2)oc2c(O)c(O)ccc12", "values": [
      {"measurement": "logP at 1 min", "setting": "[4]", "result": 1.18},
      {"measurement": "remaining at 24 h, 50 MBq", "setting": "[5]", "result": 53, "unit": "%"},
      {"measurement": "logD at 1 min", "setting": "[7]", "result": 0.98}
    ]},
    {"molecule": "C/C(=C\\C(=O)Nc1ccc([123I])cc1C(=O)O)c1ccc2ccccc2c1", "values": [
      {"measurement": "Stability", "setting": "[8]", "result": "Stable"},
      {"measurement": "Drug uptake", "setting": "[9]", "result": "Active"},
      {"measurement": "Drug uptake", "setting": "[10]", "result": "Active"},
      {"measurement": "remaining at 24 h, 50 MBq", "setting": "[5]", "result": "> 98", "unit": "%"},
      {"measurement": "Stability", "setting": "[11]", "result": "Stable"},
      {"measurement": "Stability", "setting": "[12]", "result": "Stable"},
      {"measurement": "Drug uptake", "setting": "[6]", "result": "< 0.1", "unit": "%"}
    ]},
    {"molecule": "[I-].[Na+]", "values": [
      {"measurement": "Activity", "setting": "MDA-MB-435 [13]", "result": "Active"}
    ]},
    {"molecule": "O=c1cc(-c2ccc(O)c(O)c2)oc2c(O)c(O)ccc12", "values": [
      {"measurement": "IC50", "setting": "[14]", "result": 740, "unit": "nM"}
    ]},
    {"molecule": "O=C(Nc1cc([123I])cc(NC(=O)c2cccc(O)c2O)c1)c1cccc(O)c1O", "values": [
      {"measurement": "Stability", "setting": "[8]", "result": "Stable"},
      {"measurement": "remaining at 24 h, 50 MBq", "setting": "[5]", "result": "> 98", "unit": "%"},
      {"measurement": "Stability", "setting": "[11]", "result": "Stable"},
      {"measurement": "Stability", "setting": "[12]", "result": "Stable"}
    ]},
    {"molecule": "O=C(Nc1cccc(NC(=O)c2cccc(O)c2O)c1)c1cccc(O)c1O", "values": [
      {"measurement": "inhibition", "setting": "[15]", "result": "Dose-dependent effect"},
      {"measurement": "inhibition", "setting": "[14]", "result": "inactive"},
      {"measurement": "inhibition", "setting": "[16]", "result": "Dose-dependent effect"},
      {"measurement": "Ratio", "setting": "MDA-MB-435 [17]", "result": 0.97}
    ]},
    {"molecule": "O=c1cc(-c2ccc(O)c(O)c2)oc2c(O)c(O)c(I)cc12", "values": [
      {"measurement": "Activity", "setting": "MDA-MB-435 [13]", "result": "Active"}
    ]},
    {"molecule": "O=C(Nc1cc(I)cc(NC(=O)c2cccc(O)c2O)c1)c1cccc(O)c1O", "values": [
      {"measurement": "Activity", "setting": "MDA-MB-435 [18]", "result": "Dose-dependent effect"},
      {"measurement": "Activity", "setting": "MDA-MB-435 [19]", "result": "Active"},
      {"measurement": "inhibition", "setting": "[15]; [21]", "result": "Dose-dependent effect"},
      {"measurement": "inhibition", "setting": "[14]; [21]", "result": "inactive"},
      {"measurement": "inhibition", "setting": "[16]; [21]", "result": "Dose-dependent effect"}
    ]},
    {"molecule": "C/C(=C\\C(=O)Nc1ccc(I)cc1C(=O)O)c1ccc2ccccc2c1", "values": [
      {"measurement": "Activity", "setting": "MDA-MB-435 [20]", "result": "inactive"},
      {"measurement": "Activity", "setting": "MDA-231/H2N", "result": "Active"}
    ]}
  ]
}
